Source: ChEMBL document CHEMBL3526043, “Application of quantitative NMR in pharmacological evaluation of biologically generated metabolites: implications in drug discovery” (Drug Metab Dispos, 2011)

Tests used:
[1] = molecular target: Serine/threonine-protein kinase mTOR (Homo sapiens) (UniProt P42345); experiment: Binding affinity to mTOR (unknown origin) by DELFIA
[2] = Elimination half life in Sprague-Dawley rat at 2 mg/kg, iv administered as bolus dose; assay type: ADME, organism-based; set-up: dose 2 mg/kg, route intravenous; details: in vivo, read-out: beta t1/2 (converted)
Method in brief: (§1)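 Male Sprague-Dawley rats (n=3 per group), jugular/femoral cannulated, fed. Single IV bolus of 2 mg/kg in 5% dextrose/0.5% lactic acid, pH 3.5, at 1 mL/kg. Jugular blood sampled 0–1440 min into EDTA. Plasma measured by LC/MS/MS (LOQ 1 ng/mL, BLQ set to zero). Non-compartmental analysis with linear trapezoidal AUC; CL = Dose/AUC0-∞, Vdss = MRT·CL, t1/2 = 0.693/λ.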

[3] = Volume of distribution at steady state in Sprague-Dawley rat at 2 mg/kg, iv administered as bolus dose; assay type: ADME, organism-based; set-up: dose 2 mg/kg, route intravenous; details: in vivo, read-out: Vdss; method in brief: as §1
Liver microsome [4] = experiment: Drug metabolism in human liver microsomes assessed as (1R,5R,6R)-1-(4-(4-(6-hydroxy-3-oxa-8-azabicyclo[3.2.1]octan-8-yl)-6-morpholino-1,3,5-triazin-2-yl)phenyl)-3-(pyridin-4-yl)urea formation at 0.02 mM after 60 mins by 1H-13C-HSQC spectra analysis; details: 20 µM
Rattus norvegicus = experiment: Drug level in Sprague-Dawley rat at 2 mg/kg, iv; details: in vivo
[5] = Drug metabolism in cynomolgus monkey liver microsomes assessed as (rac)-1-(4-(4-(6-hydroxy-3-oxa-8-azabicyclo[3.2.1]octan-8-yl)-6-morpholino-1,3,5-triazin-2-yl)phenyl)-3-(pyridin-4-yl)urea formation at 0.02 mM after 60 mins by LC-MS analysis; assay type: ADME, Macaca fascicularis; details: 1 h, 20 µM
Liver microsome [6] = experiment: Drug metabolism in human liver microsomes assessed as (rac)-1-(4-(4-(6-hydroxy-3-oxa-8-azabicyclo[3.2.1]octan-8-yl)-6-morpholino-1,3,5-triazin-2-yl)phenyl)-3-(pyridin-4-yl)urea formation at 0.02 mM after 60 mins by LC-MS analysis; assay type: ADME; details: 1 h, 20 µM
Method in brief: (§2)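 Parent at 0.02 mM was incubated with human liver microsomes (1 mg/mL protein) in 0.1 M potassium phosphate pH 7.4 with 5 mM NADPH and 8 mM MgCl₂, at 37 °C for 60 min. Reactions were quenched with 2% formic acid in acetonitrile and the metabolite isolated by semi-preparative C18 HPLC. Identity was checked by LC/MS on C18 with an acetonitrile/5 mM ammonium acetate gradient.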

[7] = molecular target: Phosphatidylinositol 4,5-bisphosphate 3-kinase catalytic subunit alpha isoform (Homo sapiens) (UniProt P42336); experiment: Binding affinity to PI3K-alpha (unknown origin) by fluorescence polarization assay
[8] = molecular target: Phosphatidylinositol 4,5-bisphosphate 3-kinase catalytic subunit gamma isoform (Homo sapiens) (UniProt P48736); experiment: Binding affinity to PI3K-gamma (unknown origin) by fluorescence polarization assay
[9] = AUC (0 to infinity) in Sprague-Dawley rat at 2 mg/kg, iv administered as bolus dose; assay type: ADME, organism-based; set-up: time infinity, dose 2 mg/kg, route intravenous; details: plasma; method in brief: as §1
[10] = Systemic clearance in Sprague-Dawley rat at 2 mg/kg, iv administered as bolus dose; assay type: ADME, organism-based; set-up: dose 2 mg/kg, route intravenous; details: in vivo; method in brief: as §1
Liver microsome [11] = experiment: Drug metabolism in human liver microsomes assessed as (1R,5R,6R)-1-(4-(4-(6-hydroxy-3-oxa-8-azabicyclo[3.2.1]octan-8-yl)-6-morpholino-1,3,5-triazin-2-yl)phenyl)-3-(pyridin-4-yl)urea formation at 0.02 mM after 60 mins by 1H-13C-HSQC spectra analysis; assay type: ADME; details: 20 µM; method in brief: as §2
[12] = Drug level in cynomolgus monkey liver microsomes treated with 1-(4-(4-(3-oxa-8-azabicyclo[3.2.1]octan-8-yl)-6-morpholino-1,3,5-triazin-2-yl)phenyl)-3-(pyridin-4-yl)urea at 0.02 mM after 60 mins by LC-MS analysis; assay type: ADME, Macaca fascicularis; details: 1 h, 20 µM
Liver microsome [13] = experiment: Drug level in human liver microsomes treated with 1-(4-(4-(3-oxa-8-azabicyclo[3.2.1]octan-8-yl)-6-morpholino-1,3,5-triazin-2-yl)phenyl)-3-(pyridin-4-yl)urea by NMR analysis; assay type: ADME
Method in brief: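 Metabolite isolated from the human liver microsome incubation and quantified by 1H NMR. A calibration curve was built from parent-compound spectra at 5 concentrations, using the averaged integration of aromatic protons (δ 8.37, 8.30, 7.55, 7.44). Metabolite concentration was read from that curve; spectra were referenced to residual solvent.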

Liver microsome [14] = experiment: Drug level in human liver microsomes treated with 1-(4-(4-(3-oxa-8-azabicyclo[3.2.1]octan-8-yl)-6-morpholino-1,3,5-triazin-2-yl)phenyl)-3-(pyridin-4-yl)urea at 0.02 mM after 60 mins by LC-MS analysis; assay type: ADME; details: 1 h, 20 µM
Method in brief: (§3)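 Human liver microsomes at 1 mg/mL protein with substrate at 0.02 mM, 5 mM NADPH and 8 mM MgCl2 in 0.1 M potassium phosphate, pH 7.4. Incubated at 37 °C for 60 min. Stopped with 2% formic acid in acetonitrile and centrifuged. Metabolite isolated by semi-preparative C18 HPLC, then characterised by LC/MS (C18, acetonitrile/5 mM ammonium acetate gradient) and NMR.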

Liver microsome [15] = experiment: Drug level in human liver microsomes treated with 1-(4-(4-(3-oxa-8-azabicyclo[3.2.1]octan-8-yl)-6-morpholino-1,3,5-triazin-2-yl)phenyl)-3-(pyridin-4-yl)urea at 0.02 mM after 60 mins by 1H-13C-HSQC spectra analysis; assay type: ADME; details: 20 µM; method in brief: as §3
[16] = Drug metabolism in cynomolgus monkey liver microsomes assessed as hydroxylated product formation after 60 mins by LC-MS analysis; assay type: ADME, Macaca fascicularis; details: 1 h
Method in brief: (§4)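 Single enantiomers incubated with male rat, cynomolgus monkey or human liver microsomes (1 mg/mL) plus cytosol (2 mg/mL). Cofactors: NADPH 5 mM, MgCl2 8 mM, GSH 2 mM and UDPGA 2 mM, in 0.1 M phosphate, pH 7.4, at 37 °C for 60 min. Precipitated with 2% formic acid in acetonitrile, dried, reconstituted, and analysed by LC/MS (C18, 10–40% acetonitrile/5 mM ammonium acetate).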

Liver microsome [17] = experiment: Drug metabolism in human liver microsomes assessed as hydroxylated product formation after 60 mins by LC-MS analysis; assay type: ADME; details: 1 h; method in brief: as §4
[18] = Retention time of the compound by HPLC analysis; assay type: physicochemical
Liver microsome [19] = experiment: Drug metabolism in Sprague-Dawley rat liver microsomes assessed as hydroxylated product formation after 60 mins by LC-MS analysis; assay type: ADME; details: 1 h; method in brief: as §4

Chain of Phosphatidylinositol 4,5-bisphosphate 3-kinase catalytic subunit alpha isoform (Homo sapiens) (P42336 whole entry, canonical isoform): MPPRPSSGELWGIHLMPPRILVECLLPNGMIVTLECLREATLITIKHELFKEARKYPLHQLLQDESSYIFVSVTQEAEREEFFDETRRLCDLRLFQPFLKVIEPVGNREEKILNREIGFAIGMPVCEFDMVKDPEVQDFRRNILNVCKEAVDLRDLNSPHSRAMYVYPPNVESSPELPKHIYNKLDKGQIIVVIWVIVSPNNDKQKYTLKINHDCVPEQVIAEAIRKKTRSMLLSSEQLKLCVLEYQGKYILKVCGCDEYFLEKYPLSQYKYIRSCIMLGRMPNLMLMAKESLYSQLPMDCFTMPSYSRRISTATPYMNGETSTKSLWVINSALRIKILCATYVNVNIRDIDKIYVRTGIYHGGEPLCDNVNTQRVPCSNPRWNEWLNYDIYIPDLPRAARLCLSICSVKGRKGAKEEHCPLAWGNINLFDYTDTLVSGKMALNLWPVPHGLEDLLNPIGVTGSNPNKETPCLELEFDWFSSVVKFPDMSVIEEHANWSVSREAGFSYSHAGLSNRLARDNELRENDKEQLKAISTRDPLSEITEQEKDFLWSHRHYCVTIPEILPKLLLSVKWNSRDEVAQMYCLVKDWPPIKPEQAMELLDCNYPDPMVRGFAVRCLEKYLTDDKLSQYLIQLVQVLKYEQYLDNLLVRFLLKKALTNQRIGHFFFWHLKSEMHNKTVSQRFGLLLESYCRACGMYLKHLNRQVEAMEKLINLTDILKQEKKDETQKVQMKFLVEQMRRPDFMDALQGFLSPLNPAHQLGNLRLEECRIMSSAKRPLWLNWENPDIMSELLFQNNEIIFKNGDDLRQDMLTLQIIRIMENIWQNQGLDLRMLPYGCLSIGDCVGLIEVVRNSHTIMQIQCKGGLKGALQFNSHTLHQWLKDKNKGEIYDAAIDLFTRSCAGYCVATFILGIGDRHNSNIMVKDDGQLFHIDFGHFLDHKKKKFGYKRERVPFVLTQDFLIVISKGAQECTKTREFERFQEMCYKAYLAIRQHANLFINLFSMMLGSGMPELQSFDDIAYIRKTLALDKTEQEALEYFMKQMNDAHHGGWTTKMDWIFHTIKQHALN
Chain of Phosphatidylinositol 4,5-bisphosphate 3-kinase catalytic subunit gamma isoform (Homo sapiens) (P48736 whole entry, looked up, canonical isoform): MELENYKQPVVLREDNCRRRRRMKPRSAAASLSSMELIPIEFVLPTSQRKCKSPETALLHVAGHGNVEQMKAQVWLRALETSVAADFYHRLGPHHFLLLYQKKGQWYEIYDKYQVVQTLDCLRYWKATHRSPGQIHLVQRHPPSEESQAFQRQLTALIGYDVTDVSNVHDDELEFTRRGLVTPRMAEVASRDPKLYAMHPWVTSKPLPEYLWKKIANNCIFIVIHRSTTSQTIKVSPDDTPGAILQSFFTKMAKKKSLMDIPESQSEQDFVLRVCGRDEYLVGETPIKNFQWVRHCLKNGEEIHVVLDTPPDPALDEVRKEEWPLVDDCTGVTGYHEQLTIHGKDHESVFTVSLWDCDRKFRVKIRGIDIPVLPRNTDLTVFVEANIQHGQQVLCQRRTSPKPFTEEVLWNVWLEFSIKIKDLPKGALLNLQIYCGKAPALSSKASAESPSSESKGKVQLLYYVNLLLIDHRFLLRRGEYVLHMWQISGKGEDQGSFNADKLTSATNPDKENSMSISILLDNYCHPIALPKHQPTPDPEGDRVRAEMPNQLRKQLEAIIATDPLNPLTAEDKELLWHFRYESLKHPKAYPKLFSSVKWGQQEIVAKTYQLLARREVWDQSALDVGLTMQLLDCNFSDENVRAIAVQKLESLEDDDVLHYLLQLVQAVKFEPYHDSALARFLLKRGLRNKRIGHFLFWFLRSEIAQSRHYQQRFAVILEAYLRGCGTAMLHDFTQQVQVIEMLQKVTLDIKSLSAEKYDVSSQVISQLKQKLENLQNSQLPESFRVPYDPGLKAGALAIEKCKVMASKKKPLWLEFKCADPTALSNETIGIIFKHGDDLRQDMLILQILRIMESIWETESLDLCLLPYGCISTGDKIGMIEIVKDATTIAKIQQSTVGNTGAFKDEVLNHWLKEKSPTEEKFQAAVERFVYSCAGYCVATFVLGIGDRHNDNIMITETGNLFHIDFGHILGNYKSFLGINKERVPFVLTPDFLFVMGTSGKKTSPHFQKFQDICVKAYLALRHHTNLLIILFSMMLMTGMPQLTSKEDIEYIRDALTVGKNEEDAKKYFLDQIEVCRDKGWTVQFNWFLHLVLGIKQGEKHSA

| Drug metabolism (Liver microsome [4]) | Drug metabolism [5] | Drug metabolism (Liver microsome [6]) | Drug metabolism (Liver microsome [11]) | Structure (SMILES) | Activity [1] | half-life [2] | Vd [3] | Drug uptake (Rattus norvegicus) | Activity [7] | Activity [8] | AUC(0-inf) [9] | clearance [10] | Drug metabolism [12] | Drug uptake (Liver microsome [13]) | Drug metabolism (Liver microsome [14]) | Drug metabolism (Liver microsome [15]) | Drug metabolism [16] | Drug metabolism (Liver microsome [17]) | Retention_time [18] | Stability (Liver microsome [19]) |
| --- | --- | --- | --- | --- | --- | --- | --- | --- | --- | --- | --- | --- | --- | --- | --- | --- | --- | --- | --- | --- |
| metabolite_detected | metabolite_detected | metabolite_detected | metabolite_detected | O=C(Nc1ccncc1)Nc1ccc(-c2nc(N3CCOCC3)nc(N3C4CCC3COC4)n2)cc1 [PKI-179] | 0.5 nM | 54 min | 2.4 L/kg | metabolite_not_detected | 8 nM | 51 nM | 867 ng·h/mL | 38.3 mL/min/kg | – | – | – | – | – | – | – | – |
| – | – | – | – | O=C(Nc1ccncc1)Nc1ccc(-c2nc(N3CCOCC3)nc(N3C4COCC3C(O)C4)n2)cc1 (racemic) | 0.8 nM | – | – | – | 4 nM | 33 nM | – | – | metabolite_detected | 1.72 mM | metabolite_detected | – | – | – | – | – |
| – | – | – | – | O=C(Nc1ccncc1)Nc1ccc(-c2nc(N3CCOCC3)nc(N3[C@@H]4COC[C@H]3[C@@H](O)C4)n2)cc1 | – | 12 min | 0.9 L/kg | metabolite_not_detected | 9 nM | 93 nM | 283 ng·h/mL | 123 mL/min/kg | – | – | – | metabolite_detected | metabolite_detected | metabolite_detected | 13.4 min | Stable |
| – | – | – | – | O=C(Nc1ccncc1)Nc1ccc(-c2nc(N3CCOCC3)nc(N3[C@H]4COC[C@@H]3[C@H](O)C4)n2)cc1 | – | 42 min | 1.5 L/kg | metabolite_not_detected | 4 nM | 50 nM | 315 ng·h/mL | 107 mL/min/kg | – | – | – | metabolite_detected | metabolite_not_detected | metabolite_not_detected | 10.2 min | Stable |
